# Source: PubChem
# Rev-erbA mod: modulators of human Rev-erb alpha DNA binding; P20393; Rev-erbα–FITC-DNA binding, fluorescence polarization, 90 min; activity, % at 10 µM; 370,000 tested, 0.79% active; AID 1259318;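 active = activity above about 14%, limit read from the data; passing the limit was not always enough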;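 note: 0% = DMSO wells with 35 nM protein and 100% = DMSO wells with 750 nM protein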
# MT1-MMP act inh: MT1-MMP (human) activation inhibition; GFP/RFP ratio change, % at 20 µM; AID 651647; 360,000 tested, 0.061% active; HT1080 RFP-PRO-GFP cells, GFP/RFP ratio fluorescence, overnight; percent of plate control window, DMSO zero;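 active = GFP/RFP ratio change of at least 30% with cell ATP level not reduced by more than half and red fluorescence within 50% of control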
#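 Compound: 20 µM single dose, 1% DMSO / System: HT1080 RFP-PRO-GFP cells / Controls: DMSO and RFP-L50D-GFP cell wells / Read-out basis: GFP/RFP fluorescence ratio / Schedule: overnight compound exposure at 37 °C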
# PG9 binder: small molecules binding HIV-1 gp120 antibody PG9. TR-FRET gp120-PG9 antibody binding. inhibition, % at 6.7 µM. 360,000 tested, 0.43% active. AID 624416; in the data active = inhibition above about 8.5%
# NR2E3 ag-1: NR2E3 (human) agonism. Q9Y5X4. GST-NR2E3/biotin-RetCOR TR-FRET, 1536-well. AID 2300. inhibition of corepressor binding, % at 4.78 µM. 320,000 tested, 0.12% active;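 active = percent inhibition above the cutoff of mean plus 3 SD of all tested compounds, set per screening campaign, cut at about 20% in these data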;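 note: 0% = DMSO wells and 100% = biotin wells as full block of FRET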
# Target sequence (Q9Y5X4 whole entry, looked up): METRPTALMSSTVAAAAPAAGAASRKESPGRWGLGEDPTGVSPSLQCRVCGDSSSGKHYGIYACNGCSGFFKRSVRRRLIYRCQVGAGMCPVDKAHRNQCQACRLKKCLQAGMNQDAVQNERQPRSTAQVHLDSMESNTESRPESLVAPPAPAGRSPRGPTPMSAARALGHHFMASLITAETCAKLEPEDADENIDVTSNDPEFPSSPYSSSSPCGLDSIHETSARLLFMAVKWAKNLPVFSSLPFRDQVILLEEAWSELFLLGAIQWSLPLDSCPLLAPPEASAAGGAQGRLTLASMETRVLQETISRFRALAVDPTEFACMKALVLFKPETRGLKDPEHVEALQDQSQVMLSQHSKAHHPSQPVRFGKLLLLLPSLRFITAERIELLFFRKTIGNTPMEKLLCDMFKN
#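 System: GST-NR2E3 and biotin-RetCOR proteins; probe or stimulus: 7 nM biotin-RetCOR; doses: compound at 4.8 µM, single dose; schedule: Compound–protein incubation for 5 h at 4 °C; detection: time-resolved FRET; read-out: percent inhibition; controls: biotin wells as high control, 0.6% DMSO wells as low control; format: 1536-well plates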
# NR2E3 ag-2: activates human NR2E3 receptor. CHO-S Gal4-NCOR/VP16-NR2E3 two-hybrid, luciferase. 360,000 tested, 0.35% active. Q9Y5X4. inhibition of corepressor binding, % at 3.98 µM. AID 602229;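 active = inhibition above the mean of all tested compounds plus 3 SD, cut at about 70% in these data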;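 note: 0% = DMSO with NR2E3 transfected cells and 100% = cells lacking NR2E3 construct; higher means lower luciferase signal from less NR2E3 corepressor binding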
# SKN-1 inh: C. elegans SKN-1 inhibition. 360,000 tested, 0.49% active. inhibition, % at 21.8 µM. C. elegans VP596 Pgst-4::GFP/RFP ratio, acrylamide-induced, 24 h;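 active = interference check ratio from 0.5 to 1.5 plus GFP to RFP signal ratio inhibition reaching or exceeding a fixed threshold, cut at about 30% in these data, passing the limit was not always enough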
# MT1-MMP act val: MT1-MMP (human) activation inhibition, single-concentration validation | shares compounds with MT1-MMP act inh | HT1080 RFP-PRO-GFP cells, GFP and RFP fluorescence ratio, overnight | inhibition, % at 20 µM | 200 tested, 10% active;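 active = inhibition of at least 50% in the primary cell screen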
# * marks the source's active call; other numbers are inactive results; · = no result shown. Only some compounds are listed: those with a hit (about 1.9% of all), similar ones and a draw of the others.
SMILES,Rev-erbA mod,MT1-MMP act inh,PG9 binder,NR2E3 ag-1,NR2E3 ag-2,SKN-1 inh,MT1-MMP act val
Nc1nc(-c2ccc(Cl)cc2)c(N=Nc2ccc(S(=O)(=O)N3CCOCC3)cc2)s1,11,57*,1,-2,-4,25,55*
Cc1ccc2nsnc2c1S(=O)(=O)N(Cc1ccco1)Cc1cc2ccc(C)c(C)c2[nH]c1=O,-5,1,3,·,-1,7,·
COc1cc(OC)cc(C(=O)Nc2ccc(-c3nc4ccccc4o3)cc2)c1,5,31*,-1,0,-32,-1,17
Cc1cc2cc(CNS(=O)(=O)c3ccc4ccccc4c3)ccc2n1C,-4,45*,-8,6,-6,54,6
CC(C)CN(C[C@@H](OP(=O)(O)O)[C@H](Cc1ccccc1)NC(=O)O[C@H]1CCOC1)S(=O)(=O)c1ccc(N)cc1,1,·,·,·,·,·,·
CC/C(=N\Nc1ccc([N+](=O)[O-])cc1[N+](=O)[O-])c1ccc(O)cc1,-5,35*,0,-3,-13,19,27
Cc1ccc(Oc2nnc(-c3cccs3)c3ccccc23)cc1,15,9,3,-3,-10,9,·
CCC(/C=C1\Oc2ccc(OC)cc2N1C)=C\c1sc2ccccc2[n+]1CCCS(=O)(=O)[O-],-5,35*,-3,·,-7,79,-110
COc1ccc(Nc2ccccc2N)cc1,0,31*,-6,0,-22,7,51*
CCOC(=O)c1cc2sc(C)cc2n1CC(=O)N(CC)CC,-2,2,1,0,-3,0,·
C[N+]1=C(/C=C/Nc2ccccc2Cl)C(C)(C)c2ccccc21,-4,52*,0,2,-9,53,15
Cc1ccccc1C(=O)N[C@H](C(=O)N1CCC[C@H]1C(=O)NCCc1ccccc1Cl)c1ccccc1,-3,·,-2,·,·,·,·
CCc1cc2c(NCc3ccco3)ncnc2s1,-3,34*,-1,1,28,-8,12
COC(=O)c1cc(-c2ccc(C)c(C)c2)c(=O)n2c1CCC2,5,·,·,·,·,·,·
O=C(N[C@H](Cc1ccccc1)C(=O)N(CCC1=CCCCC1)CC1CC1)[C@H]1O[C@@H](n2ccc(=O)[nH]c2=O)[C@H](O)[C@@H]1O,6,·,0,·,·,·,·
COc1ccc(-n2c(-c3ccc(Cl)cc3)c[n+]3c2CCc2ccccc2-3)cc1,2,-24,-3,3,-2,2,·
CNC(=O)/C(C#N)=C/c1cn(CC(=O)OC)c2ccccc12,0,7,-2,0,14,-18,·
O=C(NCCC1=CCCCC1)c1ccc2c(c1)N(Cc1ccccc1)C(=O)CS2,-6,-9,-3,2,-21,4,·
CC(=O)c1sc(NC(=O)c2ccc(F)cc2)nc1-c1ccccc1,18,-4,4,1,-15,-2,·
O=c1[nH]nc(CNc2ccc(O)cc2)c2ccccc12,-19,49*,-7,4,-3,33,-2
COC(=O)CCC(=O)OC1(C)C(=O)C2=CN(CC3CC3)C(c3ccc(OC)cc3)=CC2=C(Br)C1=O (stereo unspecified),·,30*,·,4,1,24,15
O=C(N[C@H](C(=O)N1CCC[C@H]1C(=O)NC1CCCC1)C1CCCCC1)c1ccccc1,-8,·,-2,·,·,·,·
CCCc1ccc(C#N)c(SC2CC(=O)N(c3ccc(OC)cc3)C2=O)n1 (stereo unspecified),-6,32*,0,1,-10,1,-1
COC(=O)[C@]12C[C@H](CC(=O)NCc3cccc(C(F)(F)F)c3)C(=O)N(Cc3ccccc3)C1=C[C@H](COCc1ccccc1)O[C@@H]2C,-3,·,·,·,·,·,·
O=S(=O)(c1ccc(Cl)cc1)N1CCC(N2CCOCC2)CC1,-3,-13,0,-2,-9,12,·
CCCC(=O)N1CCC[C@]2(CC[C@@H](CCC(=O)OCC)O2)C1,-6,·,·,·,·,·,·
